Results published in ChEMBL document CHEMBL1121447, “Pronounced pharmacological differences arising from minor structural changes in conformationally defined amphetamine analogues. Comparative evaluation of endo- and exo-2-amino- and endo- and exo-2-(methylamino)benzobicyclo[2.2.1]heptene and -benzobicylco[2.2.2]octene analogues. Conformationally …” (J Med Chem, 1980).

Assays:
Assay type in all cases: functional, organism-based
[1] = species on record: Rattus norvegicus; assay: Effective concentration was measured for the release of accumulated [3H]NE from chopped cortex of rat
How it was run: (§1)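 Chopped rat cortex (NE) or corpus striatum (DA) from untreated rats loaded with 10^-6 M [3H]NE or [3H]dopamine, then washed. Exposed to drug (10^-7 to 10^-3 M) for 30 min, then centrifuged. Amines separated from deaminated metabolites on Dowex 50 Na+ and counted by scintillation with recovery correction. Release = % of total label found in medium. EC50 = half-maximal concentration; 3-4 experiments.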

[2] = species on record: Rattus norvegicus; assay: Inhibitory concentration against uptake of [3H]NE into chopped cerebral cortical tissue from rat brain
How it was run: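 Chopped rat cerebral cortex preincubated 10 min at 37 °C in physiological salt solution (95% O2-5% CO2) with drug at 10^-8 to 10^-3 M. [3H]NE then added to 10^-7 M final. Uptake stopped by centrifugation. Tissue ethanol extract and medium counted by scintillation. Inhibition taken as % of control; 3-4 experiments.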

[3] = species on record: Rattus norvegicus; assay: Effective concentration was measured for the release of accumulated [3H]dopamine from chopped striatum of rat; how it was run: as §1

| Compound | EC50 ([1]; Rattus norvegicus) [µM] | IC50 ([2]; Rattus norvegicus, Brain) [nM] | EC50 ([3]; Rattus norvegicus) [µM] | EC50 [1] [µM] | IC50 [2] [nM] | EC50 [3] [µM] |
| --- | --- | --- | --- | --- | --- | --- |
| N[C@H]1CC2C[C@@H]1c1ccccc12 | 630 | 100000 | 794 | – | – | – |
| N[C@@H]1CC2C[C@@H]1c1ccccc12 | 16 | 1100 | 185 | – | – | – |
| NC1CC2CCC1c1ccccc12 (stereo in doubt; 1a) | – | – | – | 147 | 800 | 192 |
| CNC1CC2CCC1c1ccccc12 (stereo in doubt; 1b) | – | – | – | 178 | 800 | 185 |
| NC1CC2CCC1c1ccccc12 (stereo in doubt; 2a) | – | – | – | 1000 | 39000 | 681 |
| CNC1CC2CCC1c1ccccc12 (stereo in doubt; 2b) | – | – | – | > 1000 | 48000 | > 1000 |
| CNC1CC2CC1c1ccccc12 (stereo in doubt; 3b) | – | – | – | 450 | 1800 | 271 |
| CNC1CC2CC1c1ccccc12 (stereo in doubt; 4b) | – | – | – | > 1000 | 369000 | > 1000 |
| C[C@H](N)Cc1ccccc1 [DEXTROAMPHETAMINE] | 0.8 | 200 | 11 | – | – | – |
| C[C@@H](N)Cc1ccccc1 [LEVAMFETAMINE] | 1.7 | 500 | 61 | – | – | – |
